Compound activity from PubChem.
NALP1 inh – NALP1 inflammasome inhibitors in reconstituted yeast, colorimetric, S. cerevisiae, triplicate retest. S. cerevisiae NALP1/ASC/caspase-1 growth, X-gal OD620, 72 h. inhibition, % at 10 µM. 280,000 tested, 0.61% active; in the data active = inhibition mostly above about 24%, no sharp cut-off; inactive = mostly below about 32%
Bfl-1 A1 inh – caspase 3/7 activation in MEF A1-2A-BIM cells, primary screen, A1 inhibitor project, cell-based, luminescence, HTS. caspase activation, % (no concentration beside the values). Caspase-Glo 3/7 luminescence, 3 h; percent of clofoctol response, vehicle zero. 330,000 tested, 0.066% active. AID 2462, 2010;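 active = over half of replicate activation scores above 10%, or exactly half above 10 with the replicate mean above 10; inconclusive = replicate mean below 10 yet half the replicates above 10; inactive = over half of replicates below 10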
TbMetRS inhib – T. brucei MetRS inhibitors, primary screen, biochemical, luminescence; 360,000 tested, 0.4% active; AID 624268, 2012; purified T. brucei MetRS, ATP depletion, Kinase-Glo luminescence; inhibition, % at 11.9 µM;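 active = inhibition above a per-plate cutoff of the control wells' mean inhibition plus 3 SD, cut at about 5.5% in these data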;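 also: 0% = DMSO wells median and 100% = median of wells with control inhibitor compound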
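technique = Kinase-Glo luminescence, ATP depletion format | system = purified MetRS (methionyl-tRNA synthetase) enzyme from Trypanosoma brucei | timing = 15 min preincubation, 2 h reaction, all 25 °C | evaluation = percent inhibition versus plate control medians | dosing = single dose, 11.9 µM final nominal, 0.9% final DMSO | also added = substrates ATP, L-methionine and bulk Escherichia coli tRNA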
NALP3 yeast inh – NALP3 inflammasome inhibitors in reconstituted yeast, primary screen, luminescence, uHTS. Yeast reconstituted NLRP3/ASC/caspase-1, beta-gal luminescence, 24 h. inhibition, % at 10 µM. 330,000 tested, 0.39% active. AID 2825, 2010;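 active = inhibition of 50% or more; inactive = inhibition below 50%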;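 also: plate controls were induced DMSO wells for no effect and uninduced yeast grown without galactose for full effect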
MC4R barr agon – MC4R agonists recruiting beta-arrestin, primary screen, cell-based, luminescence, agonist arm of biased-ligand search. 360,000 tested, 0.98% active. Melanocortin receptor 4 (Homo sapiens), P32245. U2OS MC4R beta-arrestin complementation; percent of melanotan II response, DMSO zero. activation, % at 8.9 µM;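 active = activation above a per-plate cutoff, the mean activation of sample wells on that plate plus 3 SD, cut at about 8% in these data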
Target sequence (P32245 whole entry, looked up): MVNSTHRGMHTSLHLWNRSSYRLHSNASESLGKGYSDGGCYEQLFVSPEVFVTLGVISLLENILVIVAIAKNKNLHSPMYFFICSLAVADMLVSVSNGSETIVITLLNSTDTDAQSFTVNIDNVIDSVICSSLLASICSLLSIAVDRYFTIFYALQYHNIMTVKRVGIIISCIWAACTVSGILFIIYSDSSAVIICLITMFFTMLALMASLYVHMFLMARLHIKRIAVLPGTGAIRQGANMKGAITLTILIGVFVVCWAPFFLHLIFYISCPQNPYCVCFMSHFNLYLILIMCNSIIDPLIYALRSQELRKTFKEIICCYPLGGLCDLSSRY
MC4R antagonist – MC4R antagonists of cAMP signaling, primary screen, cell-based, TR-FRET, antagonist arm of biased-ligand search. Melanocortin receptor 4 (Homo sapiens), P32245. MC4R-expressing cells, MTII-stimulated cAMP, LANCE TR-FRET. inhibition, % at 6.5 µM. 360,000 tested, 0.48% active;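 active = inhibition above its plate's cutoff, the mean of tested wells on that plate plus 3 SD, cut at about 29% in these data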;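 also: 0% = Melanotan II alone and 100% = Melanotan II plus saturating MCL0020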
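Material – human MC4R-expressing U2OS cells · Repeats – no replicates · Detection – TR-FRET with Eu-cAMP and labeled anti-cAMP, 671 nm · Times – compound 30 min, challenge 1 h, detection 1 h · Compound – single nominal compound dose of 6.5 µM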
U2OS cAMP counter – nonselective cAMP signaling inhibitors, parental cells, counter-screen for MC4R biased antagonist project, cell-based, TR-FRET, U2OS, forskolin, triplicate | LANCE TR-FRET | shares compounds with MC4R antagonist | inhibition, % at 6.5 µM | AID 602193, 2012 | 1,600 tested, 26% active;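 active = mean inhibition over triplicates above the low-control well mean plus 3 SD, set per campaign, cut at about 13% in these data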;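 also: signal is single emission at 671 nm which falls as cellular cAMP rises; 0% = forskolin-stimulated wells and 100% = buffer without forskolin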
MC4R cAMP antag – MC4R cAMP antagonists, retest, confirmation, cell-based, TR-FRET | shares compounds with MC4R antagonist | MC4R-expressing cells, MTII-stimulated cAMP | inhibition, % at 6.5 µM | 1,600 tested, 27% active; in the data active = inhibition above about 29%;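 also: 0% = agonist stimulated wells alone and 100% = agonist stimulated wells plus saturating reference antagonist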
Numbers without * were called inactive; ? = inconclusive; . = not tested or not shown; + = active, no number. Hits are enriched below; roughly 2.5% of the tested compounds scored in any of these assays.

SMILES	NALP1 inh	Bfl-1 A1 inh	TbMetRS inhib	NALP3 yeast inh	MC4R barr agon	MC4R antagonist	U2OS cAMP counter	MC4R cAMP antag
Nc1ncnc2c1ncn2[C@@H]1O[C@H](CNCc2ccccc2OCc2ccc(Cl)cc2Cl)[C@@H](O)[C@H]1O	.	0	0	-6	-1	7	.	.
COC(=O)c1cn(CC(C)n2c(=O)c3ccccc3n2Cc2cc(C(C)C)no2)nn1 (centres undefined)	.	.	0	.	.	.	.	.
COc1ccc(N2CCN(c3n[nH]c(N)n3)CC2)cc1	5	0	0	18	-2	35*	0	10
COC(=O)[C@]12CCCCC=C1N(Cc1ccc3c(c1)OCO3)C(=O)[C@H](CC(=O)N1CCCCC1)C2	.	.	-2	.	.	.	.	.
CC(C)(C)c1ccc2c(c1)N(CC(=O)O)C(=O)CO2	1	2	1	-2	-3	6	.	.
O=C(Cc1ccc(Cl)cc1)c1c[nH]c(C(=O)NCc2cccnc2)c1	-27	0	1	4	-2	32*	2	1
Cc1c(C(=O)Nc2ccccn2)oc2c(Cl)cccc12	.	0	-1	0	-3	-2	.	.
COc1cc(/C(C)=C/c2ccccc2)c2c(c1)oc1ccccc12	-17	0	.	.	.	.	.	.
CCC(=O)n1nc(-c2ccccc2)nc1N	2	0	1	15	-1	8	.	.
COc1cc(/C=C2\SC(N)=NC2=O)ccc1OCC(=O)Nc1ccccc1C	.	1	0	14	-1	1	.	.
Cc1ccc(S(=O)(=O)N2CCC(C(=O)OC3CCOC3=O)CC2)cc1C (centres undefined)	.	2	0	23	-4	40*	19*	41*
C=C(C)[C@@H]1C2=CC(C(=O)OC)=C(C[C@H](C(=C)C)[C@H]3O[C@H]3C3=C[C@H]1OC3=O)O2	.	.	0	.	0	36*	14*	45*
O=C(C(=S)N1CCOCC1)c1c[nH]c2ccccc12	-22	1	-1	-17	3	30*	3	2
CCCNC(=O)C1(C)CCCN(C(=O)c2cc(F)ccc2C)C1 (centres undefined)	.	.	0	.	0	3	.	.
O=C(COC(=O)C1C2CC3OC(=O)C1C3C2)Nc1ccc(Cl)cc1 (centres undefined)	12	0	3	4	-1	3	.	.
O=C(O)c1ccc(NC(=O)c2ccc(COc3ccccc3)o2)cc1	8	0	0	5	3	29*	-1	-14
COc1ccccc1NC(=O)Nc1cccc(NC(C)=O)c1	-44	-1	0	2	1	8	.	.
COC(=O)c1sc(-c2cccs2)cc1NC(=O)/C=C/C(=O)O	.	0	0	3	-2	32*	8	5
COc1ccc(OC)c(C2C(C(=O)Nc3nc4ccccc4s3)=C(C)NC3=C2C(=O)CCC3)c1 (centres undefined)	24	1	-1	9	-3	33*	7	43*
O=C(O)CCn1c(-c2ccccn2)nc2ccccc21	-4	0	0	3	1	29*	-1	1
Cc1ccccc1CS(=O)(=O)c1nnc([C@H](CC(C)C)NC(=O)OC(C)(C)C)o1	-1	-1	0	17	-1	33*	11	20
CC(=O)Nc1ccc(OCCC[n+]2ccccc2)cc1	-10	1	0	2	-2	-1	.	.
Cc1ccc(-c2nn(-c3ccccc3)cc2C=C2C(=O)CC(C)(C)CC2=O)cc1	2	-1	0	38	2	31*	18*	23
CCOC(=O)c1cc2c(c(CCO)n1)[C@H](CCO)N(S(=O)C(C)(C)C)C2 (some centres undefined)	.	.	0	.	0	8	.	.
COc1ccc2c(c1)CCC1(C)CC(=O)C(Br)=C21 (centres undefined)	.	.	0	.	0	40*	34*	53*
SMILES	NALP1 inh	Bfl-1 A1 inh	TbMetRS inhib	NALP3 yeast inh	MC4R barr agon	MC4R antagonist	U2OS cAMP counter	MC4R cAMP antag
CC1=NN(c2ccccc2)C(=O)/C1=C\c1cn(-c2ccccc2)nc1C	-6	0	1	15	3	28*	5	6
COc1cc(CNc2ccc3[nH]c(=O)[nH]c3c2)ccc1OCc1c(F)cccc1Cl	8	0	0	5	-1	1	.	.
O=C1C=CC(=O)N1CCCCCCCCCCN1C(=O)C=CC1=O	.	.	0	.	-4	78*	20*	49*
COc1ccccc1N1CC(C(=O)OCC(=O)c2c(N)n(C)c(=O)n(C)c2=O)CC1=O (centres undefined)	.	.	0	.	-1	1	.	.
CCC1=NN(S(=O)(=O)c2ccc(C)cc2)C(O)(C(F)(F)F)C1 (centres undefined)	-16	0	0	13	1	29*	-2	-7
O=C(Nc1cccc(S(=O)(=O)N2CCCCC2)c1)C1=NN(c2ccccc2)C(=O)CC1	.	-1	0	10	0	5	.	.
COc1cc(NC(=O)c2n[nH]c(=O)c3ccccc23)cc(OC)c1	.	-3	0	2	-1	15	.	.
COc1ccccc1C(=O)Nc1ccc(NC(=O)C2CCCCC2)nc1	5	-1	0	29	1	31*	3	13
Cc1nnc(N2CCCC(C(=O)Nc3cc(F)ccc3F)C2)c2nn(-c3ccccc3)c(C)c12 (centres undefined)	1	0	0	2	2	24	.	.
C/C(CCc1oc2ccccc2c1-c1ccc(C)o1)=N/O	25	0	0	35	1	-2	.	.
O=C(O)c1cc(-c2ccc(Br)s2)nc2ccccc12	21	-2	0	19	0	+	185*	+
O=C(CN1CCOCC1)c1c[nH]c2ccccc12	-16	0	1	9	-2	3	.	.
Cc1ccc(C(=O)OCC(=O)N2CCCC2)cc1	4	0	0	17	-2	-3	.	.
COc1ccc(-c2csc(NC(=O)c3cccc(N4C(=O)CCC4=O)c3)n2)cc1C	15	0	0	4	0	58*	18*	33*
